SKN-1 block = blocks SKN-1 activity in C. elegans; C. elegans VP596 Pgst-4::GFP/RFP ratio, acrylamide-induced, 24 h; inhibition, % at 21.8 µM; hit rate 0.49% among 360,000; AID 624304;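 active = interference check ratio from 0.5 to 1.5 plus GFP to RFP signal ratio inhibition reaching or exceeding a fixed threshold, cut at about 30% in these data, passing the limit was not always enough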
Rce1 inhib = yeast Ras-converting enzyme inhibition; Q03530; yeast membranes, quenched prenylated peptide cleavage fluorescence; calls only; hit rate 0.27% among 290,000;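 active = fall in fluorescence gain of 50% or more versus controls, with final raw signal at or below 3038400; inconclusive = same 50% fall but final raw signal above 3038400; inactive = fall in fluorescence gain under 50%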;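 note: plate controls were neutral control wells for no effect and wells lacking membranes for full effect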
Target sequence (Q03530 whole entry, looked up): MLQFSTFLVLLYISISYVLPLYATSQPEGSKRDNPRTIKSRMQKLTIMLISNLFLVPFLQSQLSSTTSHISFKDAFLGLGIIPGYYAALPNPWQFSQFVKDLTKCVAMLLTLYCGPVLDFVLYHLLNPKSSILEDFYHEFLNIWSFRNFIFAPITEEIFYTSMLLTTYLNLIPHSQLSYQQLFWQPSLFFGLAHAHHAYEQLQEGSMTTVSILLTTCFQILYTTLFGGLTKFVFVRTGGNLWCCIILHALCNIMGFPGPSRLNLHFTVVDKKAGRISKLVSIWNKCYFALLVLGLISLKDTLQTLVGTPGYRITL
Rin1-Abl PPI inh = blocks binding of human Rin1 to Abl; P00519+Q13671; AID 588664; hit rate 0.4% among 360,000; TR-FRET Rin1/Abl binding, biochemical; inhibition, % at 7.35 µM; in the data active = inhibition above about 5%, passing the limit was not always enough
GRK2 inh = human GRK2 inhibition via aptamer displacement | hit rate 0.59% among 330,000 | bead flow cytometry, FAM-aptamer displacement from GRK2 | P25098 | inhibition of aptamer binding, % at 10 µM | AID 488847;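 active = inhibition of aptamer binding above 40%, roughly 3 SD of noise, on plates passing a quality check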;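 note: median bead fluorescence of bound FAM aptamer so fluorescent compounds give negative values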
T cell HTS = T cell immune modulation candidate. 2C CD8+ T cell-vesicle binding, flow cytometry; stronger effect = lower value. response (vesicle binding), % at 7 µM. hit rate 0.068% among 330,000;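 active = response, share of CD8 T cells binding vesicles, and their 90th percentile fluorescence all below set limits, cut at about 80% in these data, passing the limit was not always enough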;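 note: values below 100% mean blocked vesicle binding to the CD8+ T cells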
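System: murine 2C transgenic CD8+ T lymphocytes; also added: QL9-loaded Drosophila micro-vesicles; times: binding 1.5 h at 37 °C; measured by: flow cytometry, PE anti-B7-1 (FL2) versus Alexa647 anti-CD8 (FL8), PFA-fixed; control set: Peptide-free naked vesicles (low) and QL9 vesicles with 0.7% DMSO vehicle (high)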
Myeloid diff MLP = compounds promoting myeloid differentiation; ER-HoxA9 myeloid progenitors, lysozyme-GFP differentiation, flow cytometry; calls only at 10 µM; hit rate 1% among 360,000; AID 624256;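 active = normalized GFP-positive differentiation at or above the plate's own cutoff, the solvent-only control mean plus 3 SD; inconclusive = no clear call, values can overlap the other calls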;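 note: cells exposed to compound for four days before flow analysis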
Myeloid diff = myeloid differentiation induction | shares compounds with Myeloid diff MLP | ER-HoxA9 myeloid progenitors, GFP/Mac1 double-positive flow | calls only | hit rate 2% among 2,300 | AID 651706;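 active = share of green or green-and-red cells above 9 and 9% in run 1 or 4 and 3% in run 2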
GFP autofluor = flagged as fluorescent in myeloid differentiation counter-screen; shares compounds with Myeloid diff MLP; ER-HoxA9 myeloid progenitors, no estrogen, GFP autofluorescence flow cytometry; vehicle wells 0%, positive control 100%; fluorescence response, % (test concentration not listed); hit rate 7.4% among 2,300; AID 651707;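 active = over 5% cells positive for green fluorescent reporter, or over 2% positive for both it and APC stain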;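 note: range taken on the double positive population between DMSO and positive control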
* hit, by the source's call; i = inactive; ? = inconclusive; · = no result shown; + = active, no number. Shown are actives, neighbours in structure and some others; about 2.6% of the full set was active somewhere.

SMILES | SKN-1 block | Rce1 inhib | Rin1-Abl PPI inh | GRK2 inh | T cell HTS | Myeloid diff MLP | Myeloid diff | GFP autofluor
O=C(Nc1nc(-c2cccs2)cs1)c1ccc(Cl)cc1 | 30 | i | -1 | 2 | 87 | i | · | ·
CC(=O)Nc1ccc(CC(=O)NCCC(c2ccccc2)c2ccccc2)cc1 | -9 | i | 3 | 0 | 541 | + | i | 0
CSc1ccc(CN(C)C(=O)c2cc3ccccc3o2)cc1 | 1 | i | -3 | 2 | 407 | i | · | ·
CC1CC(C)CN(c2ncc3c(n2)CC(c2ccccc2)CC3=O)C1 (centres undefined) | -7 | i | 0 | 0 | 689 | + | i | 0
COC(=O)CCCc1nc2ccccc2s1 | 8 | i | 5 | 0 | 200 | i | · | ·
COc1ccc(N2C(=O)CC(NCCNc3ccc([N+](=O)[O-])cn3)C2=O)cc1 (centres undefined) | 15 | i | -1 | 2 | 238 | i | i | 0
CC1(C)CC(=O)C(C(c2ccc3c(c2)OCO3)C2C(=O)CC(C)(C)CC2=O)C(=O)C1 | 6 | · | 0 | · | · | i | · | ·
Cc1ccccc1CC(=O)N1CCCC1 | -4 | i | 2 | 1 | 240 | i | · | ·
COc1cccc(-c2nnc3n2N=C(c2cc(OC)ccc2OC)CS3)c1 | -9 | i | -2 | 1 | 641 | + | i | 11*
CCN(CC)CCN(C(=O)c1ccc(C(C)=O)cc1)c1nc2ccc(Cl)cc2s1 | 8 | i | 3 | 0 | 310 | i | · | ·
Cc1ccc(/C=C/c2nnc(-c3cccs3)o2)cc1 | 19 | i | 4 | 0 | 336 | i | i | 0
COc1ccc2[nH]c3c(c2c1)CCNC3c1ccc([N+](=O)[O-])o1 (centres undefined) | 5 | i | 6 | 17 | 426 | + | i | 99*
CC1CCCCC1NC(=O)C(=O)NCC1CCCO1 (centres undefined) | 20 | i | 5 | 0 | 162 | i | i | 0
CCOc1ccc(N(CC(=O)Nc2ccc(C)cc2)S(=O)(=O)c2c(C)noc2C)cc1 | 11 | i | -3 | 1 | 391 | + | i | 1
COc1ccc(Nc2oc(-c3ccc(OC)cc3)nc2C#N)cc1 | 4 | i | 1 | 1 | 562 | i | · | ·
COc1ccc(C(=O)NNC(=O)c2cccc(F)c2)cc1 | -1 | i | 3 | 0 | i | i | · | ·
CCN(CC)C(=O)C1=C(C)N(CCC2=CCCCC2)C(=O)C(CC(=O)NCc2cccc3ccccc23)C1 (centres undefined) | -1 | · | 0 | · | · | i | · | ·
CCC(=O)N1CCN=C1SCc1c(F)cccc1Cl | 2 | i | 0 | 1 | 128 | i | · | ·
CN1CC(=O)N(CC(=O)NC2CCCCC2)C1=O | 24 | · | 3 | 0 | 425 | i | · | ·
NS(=O)(=O)c1ccc(NC2=CC(c3ccc([N+](=O)[O-])cc3)N(c3ccc(S(N)(=O)=O)cc3)C2=O)cc1 (centres undefined) | -8 | i | 0 | 0 | 224 | i | · | ·
O=C(COC(=O)/C=C/c1ccc(F)cc1)NC1CCS(=O)(=O)C1 (centres undefined) | -10 | · | 1 | · | · | i | · | ·
COc1cccc([C@@H]2CC=C(C(=O)O)[C@H](c3ccc(Br)cc3)N2S(=O)(=O)c2ccc(C)cc2)c1 | 13 | · | -3 | 0 | 402 | i | · | ·
CCOC(=O)N1CCN(C(=O)c2ccc(CS(=O)c3cccc(C)c3)o2)CC1 (centres undefined) | 12 | · | -3 | · | · | i | · | ·
C1=C(CCNc2nnnn2-c2ccccc2)CCCC1 | -1 | i | 0 | 1 | 546 | i | · | ·
Cc1cccc(OCC(=O)O/N=C(\N)c2ccncc2)c1 | 11 | i | 2 | 2 | i | i | · | ·
SMILES | SKN-1 block | Rce1 inhib | Rin1-Abl PPI inh | GRK2 inh | T cell HTS | Myeloid diff MLP | Myeloid diff | GFP autofluor
COc1ccc(C(=O)O/N=C(\N)c2ccccc2)cc1 | -5 | i | 2 | 3 | 253 | i | · | ·
O=C(c1ccccc1)c1ccc(C(=O)N2CCN(c3ccccc3Cl)CC2)cc1 | -2 | · | 2 | 3 | 522 | i | i | 0
N#Cc1cc(C#N)c(N2CCN(c3ccccn3)CC2)nc1N | 1 | i | -1 | 3 | 342 | + | i | 0
CCN(CC)C(=O)CSc1nnc([C@@H](NC(=O)OC(C)(C)C)C(C)C)o1 | -30 | i | -2 | 0 | 366 | i | i | 1
CCOC(=O)c1c(NC(=O)C(C)Sc2cccc[n+]2[O-])sc2c1CCN(Cc1ccccc1)C2 (centres undefined) | 15 | · | -6 | 3 | 263 | + | i | 0
Cc1c(NC(=O)NCCN2C(=O)C3C4C=CC(C4)C3C2=O)c(=O)n(-c2ccccc2)n1C (centres undefined) | 13 | i | -3 | 0 | 190 | i | · | ·
CCOc1ccccc1CSc1nc2ccccc2[nH]1 | 10 | i | -6 | 1 | 375 | i | i | 0
CC(C)c1nnc(NC(=O)Cn2nc(-c3ccc4c(c3)OCCO4)ccc2=O)s1 | -7 | i | 3 | 0 | 193 | + | i | 0
CC(=O)N1CCc2cc(S(=O)(=O)CCC(=O)NCc3ccc4c(c3)OCO4)ccc21 | -2 | i | 2 | 3 | 222 | i | · | ·
COc1ccc(C(=O)Nc2ccc3ccccc3c2)c(OC)c1 | 7 | i | -1 | 1 | 193 | i | · | ·
CCCn1c(SCC(=O)Nc2ccccc2Cl)nc(O)cc1=O | 3 | · | 0 | · | · | i | i | 0
CCOC(=O)N1CCN(C(=O)C2CCN(S(=O)(=O)N3CCCC3)CC2)CC1 | -2 | · | 5 | 1 | 226 | + | i | 0
CNc1nc(NN)nc(Nc2ccccc2)n1 | -17 | i | 1 | 0 | 269 | i | · | ·
O=C(COC(=O)c1ccc(O)cc1)NC(c1ccccc1)c1ccccc1 | 14 | · | -2 | 3 | 353 | i | · | ·
COc1ccccc1C(=O)NNC1=C(C(=O)C(F)(F)F)CCC1 | 4 | i | 2 | 3 | 565 | + | i | 2
C[C@H]1CN([C@@H](C)CO)C(=O)CCCn2nncc2CO[C@H]1CN(C)C(=O)Nc1ccc2c(c1)OCO2 | 2 | · | -4 | · | · | i | · | ·
O=C(Nc1cccc(S(=O)(=O)NC2=NCCC2)c1)c1ccc(C(F)(F)F)cc1 | 4 | · | 5 | 0 | 510 | i | · | ·
CN(C)N1C(N)=C(C#N)C(c2ccc(F)cc2)C2=C1CCCC2=O (centres undefined) | 3 | i | 3 | 0 | 320 | i | · | ·
Cc1cccc(C)c1NC(=O)c1c[nH]c2ccccc12 | 5 | i | -2 | 0 | 370 | i | · | ·
CC(C)(C)C(=O)Nc1cc(NC(=O)C(C)(C)C)cc(C(=O)NNC(=O)c2ccncc2)c1 | -10 | i | -1 | 0 | 240 | + | i | 0

Screens deposited in PubChem BioAssay by several laboratories.
